From ChEMBL document CHEMBL1153829, “Exploiting chemical libraries, structure, and genomics in the search for kinase inhibitors” (Science, 1998)
Activity calls are given as the source filed them.

Columns and labels:
Saccharomyces cerevisiae [1] = experiment: Effect on YLR311C gene expression in delta snq2, delta pdr5 and delta erg6 knock out yeast YRP1 bearing cdc28-4 mutant allele assessed as change in mRNA level at 25 µM after 2 hrs by high-density oligonucleotide array; format: functional, organism-based; conditions: 25 M
Saccharomyces cerevisiae [2] = experiment: Increase in YBR296c mRNA level in delta snq2, delta pdr5 and delta erg6 knock out yeast YRP1 at 25 µM after 2 hrs by high-density oligonucleotide array; format: functional, organism-based; conditions: 25 M
Outline: (§1)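 Drug-sensitized S. cerevisiae cultures grown to late logarithmic phase, then exposed to 25 μM inhibitor for 2 h. Polyadenylated mRNA isolated, converted to biotin-labeled cRNA and hybridized to a set of four high-density arrays carrying more than 260,000 25-nucleotide oligomers. Transcripts scored as changed when they shifted more than twofold in triplicate hybridizations for each of two independent experiments.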

Saccharomyces cerevisiae [3] = experiment: Effect on YNR009w gene expression in delta snq2, delta pdr5 and delta erg6 knock out yeast YRP1 assessed as change in mRNA level at 25 µM after 2 hrs by high-density oligonucleotide array; format: functional, organism-based; outline: as §1
Saccharomyces cerevisiae [4] = experiment: Effect on YGR043C gene expression in delta snq2, delta pdr5 and delta erg6 knock out yeast YRP1 assessed as change in mRNA level at 25 µM after 2 hrs by high-density oligonucleotide array; format: functional, organism-based; outline: as §1
Saccharomyces cerevisiae [5] = experiment: Induction of PCK1 gene expression in delta snq2, delta pdr5 and delta erg6 knock out yeast YRP1 at 25 µM after 2 hrs by high-density oligonucleotide array; format: functional, organism-based; conditions: 25 M
Outline: (§2)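 Drug-sensitized yeast strain grown to late logarithmic phase, then exposed to 25 μM inhibitor for 2 h. Polyadenylated mRNA was isolated and converted to biotin-labeled cRNA, which was hybridized to a set of four arrays carrying over 260,000 25-nucleotide oligomers. Transcripts changing more than twofold were scored, from triplicate hybridizations in each of two independent experiments.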

Saccharomyces cerevisiae [6] = experiment: Growth inhibition of delta snq2, delta pdr5 and delta erg6 knock out yeast YRP1 assessed as induction of uniform arrest morphology; format: functional, organism-based
Saccharomyces cerevisiae [7] = experiment: Effect on YCL009c gene expression in delta snq2, delta pdr5 and delta erg6 knock out yeast YRP1 bearing cdc28-4 mutant allele assessed as change in mRNA level at 25 µM after 2 hrs by high-density oligonucleotide array; format: functional, organism-based
Saccharomyces cerevisiae [8] = experiment: Effect on YGL179C gene expression in delta snq2, delta pdr5 and delta erg6 knock out yeast YRP1 assessed as change in mRNA level at 25 µM after 2 hrs by high-density oligonucleotide array; format: functional, organism-based; conditions: 25 M; outline: as §1
Saccharomyces cerevisiae [9] = experiment: Upregulation of SSE2 gene expression in delta snq2, delta pdr5 and delta erg6 knock out yeast YRP1 at 25 µM after 2 hrs by high-density oligonucleotide array; format: functional, organism-based; conditions: 25 M; outline: as §2
Saccharomyces cerevisiae [10] = experiment: Effect on ACH1 gene expression in delta snq2, delta pdr5 and delta erg6 knock out yeast YRP1 bearing cdc28-4 mutant allele assessed as change in mRNA level at 25 µM after 2 hrs by high-density oligonucleotide array; format: functional, organism-based; conditions: 25 M
Saccharomyces cerevisiae [11] = experiment: Induction of ALD4 gene expression in delta snq2, delta pdr5 and delta erg6 knock out yeast YRP1 at 25 µM after 2 hrs by high-density oligonucleotide array; format: functional, organism-based; conditions: 25 M; outline: as §1
Saccharomyces cerevisiae [12] = experiment: Increase in PHO80 mRNA level in delta snq2, delta pdr5 and delta erg6 knock out yeast YRP1 at 25 µM after 2 hrs by high-density oligonucleotide array; format: functional, organism-based; outline: as §1
Saccharomyces cerevisiae [13] = experiment: Upregulation of PDR10 gene expression in delta snq2, delta pdr5 and delta erg6 knock out yeast YRP1 at 25 µM after 2 hrs by high-density oligonucleotide array; format: functional, organism-based; conditions: 25 M; outline: as §2
Saccharomyces cerevisiae [14] = experiment: Upregulation of HSP104 gene expression in delta snq2, delta pdr5 and delta erg6 knock out yeast YRP1 at 25 µM after 2 hrs by high-density oligonucleotide array; format: functional, organism-based; conditions: 25 M; outline: as §2
Saccharomyces cerevisiae [15] = experiment: Downregulation of EGT2 mRNA expression in delta snq2, delta pdr5 and delta erg6 knock out yeast YRP1 at 25 µM after 2 hrs by high-density oligonucleotide array; format: functional, organism-based; conditions: 25 M; outline: as §1
Saccharomyces cerevisiae [16] = experiment: Increase in UB14 mRNA level in delta snq2, delta pdr5 and delta erg6 knock out yeast YRP1 at 25 µM after 2 hrs by high-density oligonucleotide array; format: functional, organism-based; outline: as §1
Saccharomyces cerevisiae [17] = experiment: Upregulation of PDR15 gene expression in delta snq2, delta pdr5 and delta erg6 knock out yeast YRP1 at 25 µM after 2 hrs by high-density oligonucleotide array; format: functional, organism-based; conditions: 25 M; outline: as §2
Saccharomyces cerevisiae [18] = experiment: Increase in PHO81 mRNA level in delta snq2, delta pdr5 and delta erg6 knock out yeast YRP1 at 25 µM after 2 hrs by high-density oligonucleotide array; format: functional, organism-based; conditions: 25 M; outline: as §1
Saccharomyces cerevisiae [19] = experiment: Increase in PHO8 mRNA level in delta snq2, delta pdr5 and delta erg6 knock out yeast YRP1 at 25 µM after 2 hrs by high-density oligonucleotide array; format: functional, organism-based; outline: as §1
Saccharomyces cerevisiae [20] = experiment: Upregulation of GSC2 gene expression in delta snq2, delta pdr5 and delta erg6 knock out yeast YRP1 at 25 µM after 2 hrs by high-density oligonucleotide array; format: functional, organism-based; conditions: 25 M; outline: as §2
Saccharomyces cerevisiae [21] = experiment: Growth inhibition of delta snq2, delta pdr5 and delta erg6 knock out yeast YRP1 assessed as synchronization by FACS analysis; format: functional, organism-based
Saccharomyces cerevisiae [22] = experiment: Induction of YPR184W gene expression in delta snq2, delta pdr5 and delta erg6 knock out yeast YRP1 at 25 µM after 2 hrs by high-density oligonucleotide array; format: functional, organism-based; outline: as §2
Saccharomyces cerevisiae [23] = experiment: Upregulation of HSP30 gene expression in delta snq2, delta pdr5 and delta erg6 knock out yeast YRP1 at 25 µM after 2 hrs by high-density oligonucleotide array; format: functional, organism-based; conditions: 25 M; outline: as §2
Saccharomyces cerevisiae [24] = experiment: Induction of HAP4 gene expression in delta snq2, delta pdr5 and delta erg6 knock out yeast YRP1 bearing cdc28-4 mutant allele at 25 µM after 2 hrs by high-density oligonucleotide array; format: functional, organism-based; conditions: 25 M
Outline: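 cdc28-4 temperature-sensitive strain and its isogenic wild type were profiled at the permissive temperature of 25°C. Polyadenylated mRNA was converted to biotin-labeled cRNA and hybridized to high-density oligonucleotide arrays. Transcripts changing more than twofold were scored, from triplicate hybridizations of RNA from a single experiment.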

Saccharomyces cerevisiae [25] = experiment: Effect on FAR1 gene expression in delta snq2, delta pdr5 and delta erg6 knock out yeast YRP1 assessed as change in mRNA level at 25 µM after 2 hrs by high-density oligonucleotide array; format: functional, organism-based; outline: as §1
Saccharomyces cerevisiae [26] = experiment: Effect on YOL155C gene expression in delta snq2, delta pdr5 and delta erg6 knock out yeast YRP1 bearing cdc28-4 mutant allele assessed as change in mRNA level at 25 µM after 2 hrs by high-density oligonucleotide array; format: functional, organism-based
Saccharomyces cerevisiae [27] = experiment: Induction of HXT5 gene expression in delta snq2, delta pdr5 and delta erg6 knock out yeast YRP1 at 25 µM after 2 hrs by high-density oligonucleotide array; format: functional, organism-based; outline: as §2
Saccharomyces cerevisiae [28] = experiment: Downregulation of HTA2 mRNA expression in delta snq2, delta pdr5 and delta erg6 knock out yeast YRP1 at 25 µM after 2 hrs by high-density oligonucleotide array; format: functional, organism-based; outline: as §1
Saccharomyces cerevisiae [29] = experiment: Decrease in RPL26B mRNA level in delta snq2, delta pdr5 and delta erg6 knock out yeast YRP1 at 25 µM after 2 hrs by high-density oligonucleotide array; format: functional; outline: as §1
Saccharomyces cerevisiae [30] = experiment: Effect on YER037w gene expression in delta snq2, delta pdr5 and delta erg6 knock out yeast YRP1 bearing cdc28-4 mutant allele assessed as change in mRNA level at 25 µM after 2 hrs by high-density oligonucleotide array; format: functional, organism-based
Saccharomyces cerevisiae [31] = experiment: Increase in PCL5 mRNA level in delta snq2, delta pdr5 and delta erg6 knock out yeast YRP1 at 25 µM after 2 hrs by high-density oligonucleotide array; format: functional, organism-based; outline: as §1
Saccharomyces cerevisiae [32] = experiment: Effect on CYC3 gene expression in delta snq2, delta pdr5 and delta erg6 knock out yeast YRP1 bearing cdc28-4 mutant allele assessed as change in mRNA level at 25 µM after 2 hrs by high-density oligonucleotide array; format: functional, organism-based; conditions: 25 M

CC(C)n1cnc2/c(=N/c3cccc(Cl)c3)nc(NCCO)[nH]c21
inactive: Activity (Saccharomyces cerevisiae [6]) | Activity (Saccharomyces cerevisiae [21])
3: fold change (FC) (Saccharomyces cerevisiae [29])
active: Activity (Saccharomyces cerevisiae [1]) | Activity (Saccharomyces cerevisiae [2]) | Activity (Saccharomyces cerevisiae [3]) | Activity (Saccharomyces cerevisiae [4]) | Activity (Saccharomyces cerevisiae [5]) | Activity (Saccharomyces cerevisiae [7]) | Activity (Saccharomyces cerevisiae [8]) | Activity (Saccharomyces cerevisiae [9]) | Activity (Saccharomyces cerevisiae [10]) | Activity (Saccharomyces cerevisiae [11]) | Activity (Saccharomyces cerevisiae [12]) | Activity (Saccharomyces cerevisiae [13]) | Activity (Saccharomyces cerevisiae [14]) | Activity (Saccharomyces cerevisiae [15]) | Activity (Saccharomyces cerevisiae [16]) | Activity (Saccharomyces cerevisiae [17]) | Activity (Saccharomyces cerevisiae [18]) | Activity (Saccharomyces cerevisiae [19]) | Activity (Saccharomyces cerevisiae [20]) | Activity (Saccharomyces cerevisiae [22]) | Activity (Saccharomyces cerevisiae [23]) | Activity (Saccharomyces cerevisiae [24]) | Activity (Saccharomyces cerevisiae [25]) | Activity (Saccharomyces cerevisiae [26]) | Activity (Saccharomyces cerevisiae [27]) | Activity (Saccharomyces cerevisiae [28]) | Activity (Saccharomyces cerevisiae [30]) | Activity (Saccharomyces cerevisiae [31]) | Activity (Saccharomyces cerevisiae [32])

CN1CC[C@H](c2c(O)cc(O)c3c(=O)cc(-c4ccccc4Cl)oc23)[C@H](O)C1 [ALVOCIDIB]
active: Activity (Saccharomyces cerevisiae [1]) | Activity (Saccharomyces cerevisiae [2]) | Activity (Saccharomyces cerevisiae [3]) | Activity (Saccharomyces cerevisiae [4]) | Activity (Saccharomyces cerevisiae [5]) | Activity (Saccharomyces cerevisiae [7]) | Activity (Saccharomyces cerevisiae [8]) | Activity (Saccharomyces cerevisiae [9]) | Activity (Saccharomyces cerevisiae [10]) | Activity (Saccharomyces cerevisiae [11]) | Activity (Saccharomyces cerevisiae [12]) | Activity (Saccharomyces cerevisiae [13]) | Activity (Saccharomyces cerevisiae [14]) | Activity (Saccharomyces cerevisiae [15]) | Activity (Saccharomyces cerevisiae [16]) | Activity (Saccharomyces cerevisiae [17]) | Activity (Saccharomyces cerevisiae [18]) | Activity (Saccharomyces cerevisiae [19]) | Activity (Saccharomyces cerevisiae [20]) | Activity (Saccharomyces cerevisiae [22]) | Activity (Saccharomyces cerevisiae [23]) | Activity (Saccharomyces cerevisiae [24]) | Activity (Saccharomyces cerevisiae [25]) | Activity (Saccharomyces cerevisiae [26]) | Activity (Saccharomyces cerevisiae [27]) | Activity (Saccharomyces cerevisiae [28]) | Activity (Saccharomyces cerevisiae [30]) | Activity (Saccharomyces cerevisiae [31]) | Activity (Saccharomyces cerevisiae [32])
inactive: Activity (Saccharomyces cerevisiae [6]) | Activity (Saccharomyces cerevisiae [21])
3: fold change (FC) (Saccharomyces cerevisiae [29])
